Measured values from different studies.
Each line is one published result; the experiments were not run side by side. ≈ marks a conversion by molar mass, not a printed value.
Organism: Staphylococcus aureus

CC(=O)NC[C@H]1CN(c2ccc(N3CCOCC3)c(F)c2)C(=O)O1  MBC (microbial killing; ATCC43300 MRSA): 40.6 µg/mL (≈ 120 µM)
O=C/C=C/c1ccccc1  inhibition zone (microbial growth, well diffusion; MTCC96; 1000 µg/mL, 18 h): 8 mm
C[C@@H]1C[C@@H]([C@H](O)CC2CC(=O)NC(=O)C2)C(=O)[C@@H](C)C1  MIC (microbial growth, broth dilution; ATCC6538): 28 µg/mL
O=C(O)c1cn(C2CC2)c2cc(N3CCNCC3)c(F)cc2c1=O  inhibition zone (microbial growth, well diffusion; ATCC23235; 100 µg/mL): 36 mm
O=C(O)c1cn(C2CC2)c2cc(N3CCNCC3)c(F)cc2c1=O  MIC (microbial growth, broth dilution; ATCC33591 MRSA; 16 h, drug-resistant strain): 6.25 µM
Cc1onc(-c2ccccc2)c1C(=O)N[C@@H]1C(=O)N2[C@@H]1SC(C)(C)[C@@H]2C(=O)O  MIC (microbial growth; MRSA; drug-resistant strain): > 4 µg/mL
CN(C)[C@@H]1C(O)=C(C(N)=O)C(=O)[C@@]2(O)C(O)=C3C(=O)c4c(O)cccc4[C@@](C)(O)[C@H]3C[C@@H]12  MIC (microbial growth, broth dilution; ATCC33591 MRSA; 16 h, drug-resistant strain): 100 µM
COc1ccc2c(c1OC)CN1CCc3cc4c(cc3C1C2)OCO4 (stereo not shown)  MIC50 (microbial growth; 24 h): > 1600 µM
C[C@@H](N)[C@H](O)CCCCCCCC(=O)CCCCCCCCCCCCCC[C@@H](O[C@@H]1O[C@H](CO)[C@H](O)[C@H](O)[C@H]1O)[C@@H](C)N  inhibition (microbial growth, resazurin; ATCC12600; 50 µM): 99%
COc1cccc(OC)c1C(=O)N[C@@H]1C(=O)N2[C@@H]1SC(C)(C)[C@@H]2C(=O)O  MIC (microbial growth, broth dilution; ATCCBAA44; drug-resistant strain): > 64 µg/mL
CCc1ccc(N2C(=O)/C(=C3/C(=O)N(C)c4ccc(Cl)cc43)NC2=S)cc1  MIC (microbial growth, broth dilution; ATCC43300 MRSA): 9.2 µg/mL
CCOC(=O)/C=C1/SC(N/N=C/c2c(-c3ccc(F)cc3)nc3ncccn23)=NC1=O  inhibition zone (microbial growth, well diffusion; ATCC23235; 100 µg/mL): 10 mm
CC(=O)NC[C@H]1CN(c2ccc(N3CCOCC3)c(F)c2)C(=O)O1  MIC (microbial growth, broth dilution; MRSA): 1 µg/mL
C[C@H]1COc2c(N3CCN(C)CC3)c(F)cc3c(=O)c(C(=O)O)cn1c23  MIC (microbial growth; MRSA; drug-resistant strain): 0.25 µg/mL
CN[C@H](CC(C)C)C(=O)N[C@H]1C(=O)N[C@@H](CC(N)=O)C(=O)N[C@H]2C(=O)N[C@H]3C(=O)N[C@H](C(=O)N[C@H](C(=O)O)c4cc(O)cc(O)c4-c4cc3ccc4O)[C@H](O)c3ccc(c(Cl)c3)Oc3cc2cc(c3O[C@@H]2O[C@H](CO)[C@@H](O)[C@H](O)[C@H]2O[C@H]2C[C@](C)(N)[C@H](O)[C@H](C)O2)Oc2ccc(cc2Cl)[C@H]1O  MIC (microbial growth, broth dilution; ATCCBAA44; drug-resistant strain): 1 µg/mL
CN1C(=S)N(c2ccccc2)C(=O)/C1=C1/C(=O)N(C)c2ccc(Cl)cc21  MIC (microbial growth, broth dilution; ATCC43300 MRSA): 2.4 µg/mL
